PubChem BioAssay
Calls of active or inactive are those of the source. Unless noted, no stated cut-off is given here; in the data, active means inhibition above about 30%; inactive means the rest.

What was measured:
[1] = Her2 expression decrease, cell viability multiplex – SKBR3 breast tumor cells, AlphaScreen, ATP viability, primary screen (AID 461;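 active means Her2 level under about 52% in both replicate screens, with viability over 70% of control, limit read from the data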;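 on Her2 level: lower value means less Her2 protein in the cells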;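 on viability: percent of carrier control wells set as 100% viability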); conditions: SKBR3 Her2 protein level, 18-24 h, measured here: SKBR3 viability, ATP luminescence, at 10 µM
[2] = target: Receptor tyrosine-protein kinase erbB-2 (Homo sapiens) (UniProt P04626); assay: as above; conditions: 18-24 h, at 10 µM, stronger effect = lower value
[3] = reduced viability of SK-BR-3 breast cancer cells – cell-based, 24 h, human, pilot screen (AID 572;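 active means viability at or below 10% of carrier control in both of two separate runs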;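 further: compound exposure lasted between 18 and 24 h rather than exactly 24 h; 100% = carrier-treated control wells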); conditions: SK-BR-3 viability, CellTiter-Glo luminescence, at 10 µM, stronger effect = lower value
[4] = HUVEC growth inhibition – cell-based, human, primary screen (AID 575;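 active means viability at or below 30% in both replicate assays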;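 further: 100% = median of untreated cell wells with 0.1% DMSO on each plate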); conditions: HUVEC proliferation, CellTiter-Glo luminescence, 72 h; at 10 µM; stronger effect = lower value
Procedure, shortened: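 System: primary human umbilical vein endothelial cells; Quantity: 1250 endothelial cells in each well; Buffer or medium: supplemented EBM, 2% fetal bovine serum; Doses: one dose, 10 µM final, 0.1% DMSO; Incubation: 72 h compound incubation; Technique: ATP-based CellTiter-Glo luminescent read; Evaluation: percent of median DMSO-control luminescence; Controls: vehicle and MePR control wells.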

[5] = H69AR cell proliferation blockers – human, duplicate replicates, primary screen (AID 580;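 active means viability at or under a set limit in both replicates, limit being median viability minus 3 SD, cut at about 48% in these data, passing the limit was not always enough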;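 further: 100% = mean luminescence of untreated wells and 0% = no signal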); conditions: H69AR lung tumor cells viability, ATP luminescence, 72 h; at 10 µM; stronger effect = lower value
[6] = MRP1 drug-resistance reversers in H69AR cells – cell-based, doxorubicin co-treatment, pilot screen (AID 601;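 active means viability loss from added drug above about 55%, and viability with drug at most 40%, in both replicates, limit read from the data, passing the limit was not always enough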); conditions: CellTiter-Glo, 72 h, at 10 µM; for differential viability (reversal): stronger effect = higher value
[7] = yeast transport mutant growth inhibition pilot in 384-well plates, post-Golgi transport modulator project (AID 636; in the data active means inhibition above about 31%); conditions: absorbance 615 nm, about 18 h, stronger effect = higher value
[8] = growth suppression of yeast trafficking mutant, preliminary HTS, modulators of trafficking downstream of Golgi apparatus project, 1536-format plate, OD 615 nm (AID 637); conditions: yeast transport mutant growth, absorbance 615 nm, 18 h; stronger effect = higher value
[9] = H69AR cells + 2 uM doxorubicin, measured here: viability with 2 uM doxorubicin, stronger effect = lower value
[10] = H69AR cells, compound alone cytotoxicity

Sequence of Receptor tyrosine-protein kinase erbB-2 (Homo sapiens) (P04626 whole entry, looked up): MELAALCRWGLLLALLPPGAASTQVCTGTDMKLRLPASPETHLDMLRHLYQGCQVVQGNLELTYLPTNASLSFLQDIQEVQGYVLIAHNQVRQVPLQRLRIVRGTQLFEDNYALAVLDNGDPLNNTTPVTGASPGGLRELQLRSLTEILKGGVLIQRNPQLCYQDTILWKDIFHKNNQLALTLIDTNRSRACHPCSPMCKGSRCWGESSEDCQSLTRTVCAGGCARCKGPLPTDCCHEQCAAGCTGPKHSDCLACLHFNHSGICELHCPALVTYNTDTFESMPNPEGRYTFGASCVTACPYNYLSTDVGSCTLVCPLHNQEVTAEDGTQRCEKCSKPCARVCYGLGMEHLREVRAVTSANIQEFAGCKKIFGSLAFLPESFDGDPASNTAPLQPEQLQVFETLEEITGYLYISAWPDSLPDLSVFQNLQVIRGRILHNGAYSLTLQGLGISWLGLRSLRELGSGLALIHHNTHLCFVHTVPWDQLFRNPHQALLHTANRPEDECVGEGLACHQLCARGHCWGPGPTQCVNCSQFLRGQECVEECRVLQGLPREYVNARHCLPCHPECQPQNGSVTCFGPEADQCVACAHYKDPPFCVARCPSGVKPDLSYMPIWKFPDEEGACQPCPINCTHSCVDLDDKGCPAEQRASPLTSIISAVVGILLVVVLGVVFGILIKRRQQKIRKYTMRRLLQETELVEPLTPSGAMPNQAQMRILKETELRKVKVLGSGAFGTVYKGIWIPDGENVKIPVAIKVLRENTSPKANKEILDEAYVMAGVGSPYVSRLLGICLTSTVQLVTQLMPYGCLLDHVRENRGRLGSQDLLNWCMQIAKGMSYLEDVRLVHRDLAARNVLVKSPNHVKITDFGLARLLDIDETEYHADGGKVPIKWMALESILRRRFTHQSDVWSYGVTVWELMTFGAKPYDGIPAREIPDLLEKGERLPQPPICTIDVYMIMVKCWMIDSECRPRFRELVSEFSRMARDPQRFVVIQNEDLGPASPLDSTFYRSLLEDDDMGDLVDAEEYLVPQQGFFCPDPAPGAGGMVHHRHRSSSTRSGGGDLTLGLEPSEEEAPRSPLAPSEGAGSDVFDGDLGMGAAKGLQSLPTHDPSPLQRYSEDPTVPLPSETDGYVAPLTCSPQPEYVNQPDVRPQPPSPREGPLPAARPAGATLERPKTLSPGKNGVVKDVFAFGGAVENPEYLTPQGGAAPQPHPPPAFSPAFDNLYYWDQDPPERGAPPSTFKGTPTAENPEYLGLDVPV

Row | SMILES | viability [1] [%] | Her2 level [2] | viability [3] | viability [4] | viability [5] | differential viability (reversal) ([6]; H69AR cells + 2 uM doxorubicin) | viability [6, 9] [%] | viability [6, 10] [%] | inhibition [7] | inhibition [8]
1 | Cc1nnc(SCC(=O)N2c3ccccc3CC2C)s1 (stereo not given) | 105 | 106% (inactive) | 105% (inactive) | 99.3% (inactive) | 92% (inactive) | -0.71% (inactive) | 92.7 | 92 | -1.73% (inactive) | 0.81% (inactive)
2 | CC(=O)c1cccc(NC(=O)c2ccc(NS(C)(=O)=O)cc2)c1 | 118 | 80.5% (inactive) | 118% (inactive) | 97.7% (inactive) | 83.6% (inactive) | -1.39% (inactive) | 85 | 83.6 | -3.95% (inactive) | 1.75% (inactive)
3 | COC(=O)C1=C(C)NC(=O)C1(NC(=O)c1cccnc1)C(F)(F)F (stereo not given) | 126 | 96.5% (inactive) | 126% (inactive) | 99.4% (inactive) | 103% (inactive) | 14% (inactive) | 88.7 | 103 | -2.5% (inactive) | 0.55% (inactive)
4 | CCOC(=O)C(NC(=O)OC(C)C)(Nc1nccs1)C(F)(F)F (stereo not given) | 89.5 | 96.5% (inactive) | 89.5% (inactive) | 103% (inactive) | 110% (inactive) | 12% (inactive) | 97.6 | 110 | -4.29% (inactive) | 4.44% (inactive)
5 | CC(C)(C)N(Cc1cc2ccccc2[nH]c1=O)C(=O)C1CCCCC1 | 104 | 118% (inactive) | 104% (inactive) | 69.4% (inactive) | 86.1% (inactive) | 3.29% (inactive) | 82.8 | 86.1 | -3.2% (inactive) | -7.21% (inactive)
6 | Cc1nc(NC2=NCN(CC3CCCO3)CN2)nc2ccccc12 (stereo not given) | 98.5 | 83% (inactive) | 98.5% (inactive) | 86.2% (inactive) | 85.1% (inactive) | -13.8% (inactive) | 98.9 | 85.1 | -5.07% (inactive) | -3.81% (inactive)
7 | COC(=O)c1[nH]c2ccc(F)cc2c1NS(=O)(=O)c1ccc(OC)cc1OC | 79 | 75% (inactive) | 79% (inactive) | 88.5% (inactive) | 84.4% (inactive) | -15.5% (inactive) | 99.9 | 84.4 | -6.76% (inactive) | 4.92% (inactive)
8 | Cc1cc(C)cc(NS(=O)(=O)c2ccc3[nH]cc(C(=O)NCc4ccco4)c(=O)c3c2)c1 | 97 | 87% (inactive) | 97% (inactive) | 19% (active) | 41.1% (active) | -35.9% (inactive) | 77 | 41.1 | -5.39% (inactive) | 1.45% (inactive)
9 | CCC(=O)Nc1ccc(Cl)c(NC(=O)C(C)C)c1 | 97 | 80% (inactive) | 97% (inactive) | 87.9% (inactive) | 111% (inactive) | 7.54% (inactive) | 103 | 111 | -7.97% (inactive) | 6.07% (inactive)
10 | Cc1ccc(C2N(c3ccc(Cl)c(Cl)c3)C(=O)C3CCCN32)o1 (stereo not given) | 99 | 82.5% (inactive) | 99% (inactive) | 78.7% (inactive) | 96.2% (inactive) | 6.78% (inactive) | 89.4 | 96.2 | -1.45% (inactive) | 0.32% (inactive)
11 | CCOc1ccc(C2/C(=C(/O)c3ccc(OC)cc3)C(=O)C(=O)N2c2cc(C)on2)cc1OC (stereo not given) | 85 | 144% (inactive) | 85% (inactive) | 82.3% (inactive) | 89.4% (inactive) | -10.3% (inactive) | 99.7 | 89.4 | 1.45% (inactive) | 10.7% (inactive)
12 | CCOc1ccc(CNC(=O)C2CCCN(S(C)(=O)=O)C2)cc1OC (stereo not given) | 77 | 133% (inactive) | 77% (inactive) | 102% (inactive) | 98.8% (inactive) | 7.88% (inactive) | 90.9 | 98.8 | -1.67% (inactive) | 0.17% (inactive)
13 | CCCn1c(N)c(C(=O)CSc2nnc(Cc3ccccc3)o2)c(=O)n(C)c1=O | 104 | 90.5% (inactive) | 104% (inactive) | 75.2% (inactive) | 84.6% (inactive) | -13.6% (inactive) | 98.2 | 84.6 | 0.65% (inactive) | 3.93% (inactive)
14 | CCOC(=O)N1CCN(c2cc(=O)n(-c3ccc(OCC)cc3)c(=O)[nH]2)CC1 | 106 | 100% (inactive) | 106% (inactive) | 104% (inactive) | 97.5% (inactive) | 6.84% (inactive) | 90.7 | 97.5 | -4.93% (inactive) | -1.97% (inactive)
15 | COc1ccc(CCNC(=O)C2=COCCO2)cc1 | 126 | 94% (inactive) | 126% (inactive) | 109% (inactive) | 108% (inactive) | 4.46% (inactive) | 104 | 108 | -6.58% (inactive) | -5.08% (inactive)
16 | COC(=O)c1ccc(NC(=O)C(C)N2C(=O)c3ccccc3C2=O)cc1 (stereo not given) | 109 | 94% (inactive) | 109% (inactive) | 108% (inactive) | 108% (inactive) | 14.8% (inactive) | 92.8 | 108 | 0.41% (inactive) | -3.65% (inactive)

Row | SMILES | viability [1] [%] | Her2 level [2] | viability [3] | viability [4] | viability [5] | differential viability (reversal) ([6]; H69AR cells + 2 uM doxorubicin) | viability [6, 9] [%] | viability [6, 10] [%] | inhibition [7] | inhibition [8]
17 | O=C(NCCO)c1cccc2c1C(=O)c1ccccc1-2 | 97.5 | 95.5% (inactive) | 97.5% (inactive) | 98.4% (inactive) | 101% (inactive) | 15.4% (inactive) | 85.8 | 101 | -6.4% (inactive) | -1.48% (inactive)
18 | c1ccc2c(c1)CC(N1CCCCC1)c1ccccc1N2 (stereo not given) | 79.5 | 91% (inactive) | 79.5% (inactive) | 90.1% (inactive) | 91.5% (inactive) | 4.69% (inactive) | 86.8 | 91.5 | -1.82% (inactive) | -3.93% (inactive)
19 | COc1ccc(Cn2nnnc2C(c2cc3cc(C)cc(C)c3[nH]c2=O)N2CCOCC2)cc1 (stereo not given) | 108 | 94.5% (inactive) | 108% (inactive) | 117% (inactive) | 99.4% (inactive) | 11.9% (inactive) | 87.4 | 99.4 | -7.47% (inactive) | 0.32% (inactive)
20 | COc1ccccc1Nc1ccc(C(=O)NC2CCCCC2)cn1 | 100 | 96% (inactive) | 100% (inactive) | 106% (inactive) | 93.2% (inactive) | 12% (inactive) | 81.2 | 93.2 | -3.92% (inactive) | -3.11% (inactive)
21 | CCCn1nc(NS(=O)(=O)c2ccccc2)c2cc3ccccc3nc21 | 91.5 | 94.5% (inactive) | 91.5% (inactive) | 76.5% (inactive) | 120% (inactive) | 25% (inactive) | 94.9 | 120 | -1.84% (inactive) | 5.45% (inactive)
22 | Cc1ccc(S(=O)(=O)Nc2nc3ccccc3nc2NCc2ccco2)cc1 | 114 | 93.5% (inactive) | 114% (inactive) | 86.7% (inactive) | 22.5% (active) | 0.645% (inactive) | 21.9 | 22.5 | -5.47% (inactive) | -6.51% (inactive)
23 | Cc1csc(NC(=O)c2ccco2)n1 | 102 | 83.5% (inactive) | 102% (inactive) | 82.9% (inactive) | 83.3% (inactive) | 1.88% (inactive) | 81.4 | 83.3 | -3.46% (inactive) | -5.5% (inactive)
24 | CCOC(=O)c1c(-c2ccc(C)o2)csc1NC(=O)COC(=O)c1cccs1 | 93 | 87.5% (inactive) | 93% (inactive) | 69.3% (inactive) | 84.4% (inactive) | 5.23% (inactive) | 79.2 | 84.4 | 1.3% (inactive) | -3.77% (inactive)
25 | OCc1nc2ccccc2n1CC(O)Cn1ccc2ccccc21 (stereo not given) | 97.5 | 116% (inactive) | 97.5% (inactive) | 69.6% (inactive) | 85.2% (inactive) | -15.4% (inactive) | 101 | 85.2 | -1.97% (inactive) | 8.36% (inactive)
26 | N#Cc1c(NC(=O)c2ccc(Br)o2)n(-c2ccccc2)c2nc3ccccc3nc12 | 86.5 | 77% (inactive) | 86.5% (inactive) | 71.1% (inactive) | 85.2% (inactive) | -0.255% (inactive) | 85.5 | 85.2 | -5.73% (inactive) | 2.46% (inactive)
27 | COC(=O)C(C)NC(=O)C12CC3CC(CC(C3)C1)C2 (stereo not given) | 92 | 123% (inactive) | 92% (inactive) | 107% (inactive) | 99.7% (inactive) | 4.86% (inactive) | 94.8 | 99.7 | -1.54% (inactive) | -5.33% (inactive)
28 | Cc1ccc(S(=O)(=O)NCCNC(=O)c2ccccc2)cc1 | 99 | 82% (inactive) | 99% (inactive) | 105% (inactive) | 99.2% (inactive) | 19.7% (inactive) | 79.5 | 99.2 | -8.92% (inactive) | -0.83% (inactive)
29 | CC1Cc2ccccc2N1S(=O)(=O)c1cccc(C(=O)OCC(=O)NC2CCS(=O)(=O)C2)c1 (stereo not given) | 88 | 82.5% (inactive) | 88% (inactive) | 89.1% (inactive) | 97.2% (inactive) | 12.3% (inactive) | 84.9 | 97.2 | -6.4% (inactive) | -3.61% (inactive)
30 | CCS(=O)(=O)N1CCCC(C(=O)NCc2cccc(OC)c2)C1 (stereo not given) | 106 | 108% (inactive) | 106% (inactive) | 98.1% (inactive) | 96.6% (inactive) | -4.98% (inactive) | 102 | 96.6 | -5.2% (inactive) | 5.41% (inactive)
31 | O=C(CN1CCOCC1)N1CCN(C(=O)CN2CCOCC2)CC1 | 102 | 99.5% (inactive) | 102% (inactive) | 93.7% (inactive) | 104% (inactive) | 15.6% (inactive) | 88.9 | 104 | -3.73% (inactive) | 1.97% (inactive)
